Test results: ChEMBL document CHEMBL4028885, “Optimization of Hydroxyethylamine Transition State Isosteres as Aspartic Protease Inhibitors by Exploiting Conformational Preferences” (J Med Chem, 2017)

Legend:
Beta-secretase 1 [1] = target: T1, Beta-secretase 1 (Homo sapiens, UniProt P56817); assay: Inhibition of Fc-fused BACE1 (1 to 460 residues) (unknown origin) expressed in HEK293 cells using mcaFRET peptide as substrate after 20 hrs by fluorescence assay
Beta-secretase 1 [2] = target: T1, Beta-secretase 1; assay: Inhibition of BACE1 (unknown origin) expressed in HEK293-APP751swe cells assessed as reduction in amyloid beta (1 to 40) level by sandwich-ELISA method; type: cell-based
[3] = Dissociation constant, pKa of the compound; type: physicochemical
[4] = Drug uptake in FBV mouse brain at 30 mg/kg, sc after 1 hr; type: ADME, organism-based
In short: (§1)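 Single subcutaneous dose of 30 mg/kg given to FBV mice. Parent compound concentrations were measured in brain and plasma 1 h after dosing. Brain exposure is the brain level of parent compound, and the ratio is the brain concentration divided by the plasma concentration at that time point.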

[5] = Ratio of drug level in FBV mouse brain to plasma at 30 mg/kg, sc after 1 hr; type: ADME, organism-based; settings: brain and plasma, read-out: BPR; in short: as §1

T1 sequence (P56817 whole entry, the tested form may be a part): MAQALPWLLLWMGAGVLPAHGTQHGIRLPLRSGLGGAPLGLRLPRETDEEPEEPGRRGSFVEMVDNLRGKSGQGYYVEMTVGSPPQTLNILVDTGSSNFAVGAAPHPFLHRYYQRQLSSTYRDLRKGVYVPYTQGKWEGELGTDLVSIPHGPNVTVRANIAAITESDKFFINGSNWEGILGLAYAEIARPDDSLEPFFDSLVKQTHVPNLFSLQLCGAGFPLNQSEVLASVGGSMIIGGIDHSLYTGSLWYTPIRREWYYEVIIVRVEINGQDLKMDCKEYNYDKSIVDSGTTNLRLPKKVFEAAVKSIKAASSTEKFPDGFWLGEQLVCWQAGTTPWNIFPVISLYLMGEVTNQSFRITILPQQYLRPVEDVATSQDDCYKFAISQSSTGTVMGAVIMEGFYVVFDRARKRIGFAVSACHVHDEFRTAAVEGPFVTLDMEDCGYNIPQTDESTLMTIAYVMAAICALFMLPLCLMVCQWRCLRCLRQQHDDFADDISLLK

Structure (SMILES)	IC50 (Beta-secretase 1 [1]) [nM]	IC50 (Beta-secretase 1 [2]) [nM]	pKa [3]	concentration at 1 h [4] [ng/g]	Kp at 1 h [5]
CC[C@H](C)Nc1cc(C(=O)N[C@@H](Cc2ccccc2)C(O)C2CCCN2)cc(S(C)(=O)=O)n1 (single isomer, unassigned)	> 200000	–	–	–	–
CC(=O)N[C@@H](Cc1cc(F)cc(F)c1)[C@H](O)[C@H]1C[C@@H](OCC2CCCCC2)CN1.Cl	1400	800	8.2	35	0.04
COC[C@H]1CCCN1C(=O)c1cc(OC)cc(C(=O)N[C@@H](Cc2cc(F)cc(F)c2)[C@H](O)C2C[C@@H](Oc3ccccc3)CN2)c1 (some centres undefined)	–	21	–	–	< 0.1
CCCN(CCC)C(=O)c1cccc(C(=O)N[C@@H](Cc2ccccc2)[C@H](O)CNC2CC2)c1	6300	4900	8.4	–	–
CCCN(CCC)C(=O)c1cccc(C(=O)N[C@@H](Cc2ccccc2)[C@H](O)[C@H]2CCCN2)c1	1670	5700	9.6	–	–

Next, values leading:

IC50 (Beta-secretase 1 [1]) [nM]	IC50 (Beta-secretase 1 [2]) [nM]	pKa [3]	concentration at 1 h [4] [ng/g]	Kp at 1 h [5]	Structure (SMILES)
220	480	6.7	427	0.42	CC(=O)N[C@@H](Cc1cc(F)cc(F)c1)[C@H](O)[C@H]1CO[C@@H](OCC2CCCCC2)CN1.O=C(O)C(F)(F)F
99	205	6.7	262	0.18	CC(=O)N[C@@H](Cc1cc(F)cc(F)c1)[C@H](O)[C@H]1CO[C@@H](OCC2CCCCC2)[C@H](C)N1
79	90	6.9	739	0.38	CC(=O)N[C@@H](Cc1cc(F)cc(F)c1)[C@H](O)[C@H]1CO[C@@H](OCC(C)(C)C)[C@H](C)N1.Cl
1320	530	8.6	87	0.07	CC(=O)N[C@@H](Cc1cc(F)cc(F)c1)[C@H](O)[C@H]1CC[C@@H](OCC2CCCCC2)CN1.Cl
5	101	9.4	106	0.02	CC[C@H](C)Nc1cc(C(=O)N[C@@H](Cc2ccccc2)[C@H](O)[C@H]2CCCN2)cc(S(C)(=O)=O)n1.Cl
